Key:
[1] = molecular target: Peptidyl-prolyl cis-trans isomerase F, mitochondrial (Mus musculus) (UniProt Q99KR7); experiment: Blockade of amyloid beta (1 to 42)-induced cypD-mediated mPTP opening in mouse HT22 cells assessed as green to red fluorescence ratio at 5 uM preincubated for 10 mins followed by amyloid beta (1 to 42) addition measured at 1 hr time interval for 3 hrs by JC-1 staining based fluorescence assay (reference value: 100%); format: cell-based
In short: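 HT-22 mouse hippocampal cells were grown in DMEM with 10% FBS and seeded at 30,000/well the day before. They were loaded with 7.5 μM JC-1 (final) in phenol red-free Opti-MEM for 1 h 15 min at 37 °C, then PBS-washed. Test agent at 5 μM in Opti-MEM was added for 10 min at 37 °C, then 5 μM Aβ1–42 solution. Red (ex 530/em 580) and green (ex 485/em 530) fluorescence was read hourly for 3 h. The green/red ratio was expressed as percent change normalized to vehicle control (100%), from duplicate averages.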

[2] = tested on: HT-22; experiment: Induction of mitochondrial energy production impairment in mouse HT22 cells assessed as ATP production at 5 uM after 7 hrs by luciferase reporter gene assay relative to control; format: cell-based; conditions: ht-22, 7 h
In short: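 HT-22 cells were seeded at 10,000/well the day before. Test agent was added as a 10 μM solution (25 μL) without Aβ and incubated 7 h at 37 °C. Cells were PBS-washed and lysed in 1% Triton X-100/TBST, and protein was measured by BCA. Equal lysate amounts were assayed for ATP by luciferase kit. Levels were expressed relative to vehicle control, from duplicate averages.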

[3] = tested on: HT-22; experiment: Neuroprotection against amyloid beta (1 to 42)-induced deterioration of mitochondrial ATP production in mouse HT22 cells assessed as ATP recovery at 5 uM preincubated for 10 mins followed by amyloid beta (1 to 42) addition and measured after 7 hrs by luciferase reporter gene assay relative to control; format: functional
In short: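 HT-22 cells were seeded at 10,000/well the day before. Test agent was added as a 10 μM solution (25 μL) for 10 min at 37 °C, then 25 μL of 10 μM Aβ1–42 solution, followed by 7 h at 37 °C. Lysates (1% Triton X-100/TBST) were equalized by BCA protein and assayed for ATP with a luciferase kit. Vehicle control was subtracted, and percent recovery was calculated against Aβ-treated vehicle control, from duplicate averages.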

[4] = Cytotoxicity against mouse HT22 cells assessed as cell viability at 5 uM after 24 hrs by MTT assay relative to control; format: cell-based, HT-22; conditions: read-out: Activity
In short: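 HT-22 cells were seeded at 5000/well and treated with 5 μM test agent for 24 h at 37 °C. MTT was added for 2 h at 37 °C. Formazan was dissolved in 10% Triton X-100 in isopropanol with 0.1 M HCl for 1 h at room temperature. Absorbance was read at 570 nm, vehicle control subtracted, and viability expressed as percent of control, from duplicate averages.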

[5] = molecular target: Voltage-gated inwardly rectifying potassium channel KCNH2 (Homo sapiens, UniProt Q12809); experiment: Displacement of [3H]-astemizole from human ERG expressed in HEK293 cell membranes after 1 hr by microbeta counting method
In short: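 Radioligand binding used 2.5 µg HEK-293 membranes expressing human ERG in 50 mM Hepes pH 7.4, 60 mM KCl, 0.1% BSA, with 4 nM [³H]astemizole. Incubation was 1 h at room temperature, followed by filtration through PEI-presoaked filtermat and scintillation counting. Non-specific binding was defined with 0.1 µM astemizole. Each competitor was tested at 5–6 concentrations in duplicate tubes, with isotherms from two assays.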

Chain of Peptidyl-prolyl cis-trans isomerase F, mitochondrial (Mus musculus) (Q99KR7 whole entry): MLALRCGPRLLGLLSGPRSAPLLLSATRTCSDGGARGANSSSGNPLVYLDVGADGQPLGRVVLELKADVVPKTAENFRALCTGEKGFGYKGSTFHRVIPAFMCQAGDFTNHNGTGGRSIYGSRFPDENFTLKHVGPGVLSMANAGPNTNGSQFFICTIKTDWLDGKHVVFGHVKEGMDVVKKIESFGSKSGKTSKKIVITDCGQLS
Chain of Voltage-gated inwardly rectifying potassium channel KCNH2 (Q12809 whole entry): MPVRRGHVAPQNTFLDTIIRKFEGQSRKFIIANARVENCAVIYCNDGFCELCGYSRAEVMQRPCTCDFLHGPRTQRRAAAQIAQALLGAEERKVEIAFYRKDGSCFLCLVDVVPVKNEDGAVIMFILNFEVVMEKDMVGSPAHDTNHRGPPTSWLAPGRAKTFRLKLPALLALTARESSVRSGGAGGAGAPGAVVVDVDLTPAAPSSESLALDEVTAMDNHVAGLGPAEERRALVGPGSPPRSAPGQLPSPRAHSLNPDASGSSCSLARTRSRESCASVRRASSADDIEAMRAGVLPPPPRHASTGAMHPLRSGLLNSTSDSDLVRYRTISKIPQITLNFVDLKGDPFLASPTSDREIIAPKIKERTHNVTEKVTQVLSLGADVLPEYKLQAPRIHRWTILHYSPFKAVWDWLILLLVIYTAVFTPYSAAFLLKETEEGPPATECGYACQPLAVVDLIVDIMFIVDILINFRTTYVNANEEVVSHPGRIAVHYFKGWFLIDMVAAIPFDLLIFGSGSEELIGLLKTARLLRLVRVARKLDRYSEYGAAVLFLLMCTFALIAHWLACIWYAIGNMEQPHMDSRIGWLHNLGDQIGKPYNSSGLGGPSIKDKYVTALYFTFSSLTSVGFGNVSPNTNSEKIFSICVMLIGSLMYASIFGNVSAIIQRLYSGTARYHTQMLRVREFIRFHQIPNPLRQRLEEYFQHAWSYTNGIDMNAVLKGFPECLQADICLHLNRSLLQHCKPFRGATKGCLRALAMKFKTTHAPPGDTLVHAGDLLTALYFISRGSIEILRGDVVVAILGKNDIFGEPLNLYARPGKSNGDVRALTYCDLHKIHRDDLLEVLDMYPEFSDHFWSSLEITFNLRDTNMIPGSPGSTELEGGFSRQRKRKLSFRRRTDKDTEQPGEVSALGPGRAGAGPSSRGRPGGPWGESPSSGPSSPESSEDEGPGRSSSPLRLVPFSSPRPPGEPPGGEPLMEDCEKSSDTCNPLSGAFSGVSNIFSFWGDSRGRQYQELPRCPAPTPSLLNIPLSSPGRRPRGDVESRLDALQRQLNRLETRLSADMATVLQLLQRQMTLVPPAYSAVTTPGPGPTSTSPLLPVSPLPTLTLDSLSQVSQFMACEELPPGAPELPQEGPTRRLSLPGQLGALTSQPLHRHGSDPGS

Q: Which Ratio [1] does the source give for `O=C(Nc1ccccc1)Nc1nccnc1OCc1cccc(Cl)c1` here?
A: 59%

Q: With `O=C(Nc1cccc(Cl)c1)Nc1nccnc1OCc1cccc(F)c1` as the compound, how does the Ratio [1] read?
A: 39%

Q: With `CC(C)(C)NC(=O)Nc1nccnc1OCc1ccccc1` as the compound, how does the Ratio [1] read?
A: 51%

Q: Which Ratio [1] does the source give for `CC(C)(C)NC(=O)Nc1nccnc1OCc1ccccc1Cl` here?
A: 28%

Q: And the Activity [2]?
A: 55.3%

Q: For `CC(C)(C)CC(C)(C)NC(=O)Nc1nccnc1OCc1ccccc1Cl`, which Ratio [1] is on record?
A: 59%

Q: Which Ratio [1] does the source give for `CN1CCN(CCNC(=O)Nc2nccnc2OCc2ccccc2Cl)CC1` here?
A: 34%

Q: With `CN1CCN(CCNC(=O)Nc2nccnc2OCc2ccccc2)CC1` as the compound, how does the Ratio [1] read?
A: 43%

Q: And the Activity [2]?
A: 97.2%

Q: And the Activity [3]?
A: 0.7%

Q: For `O=C(Nc1ccccc1)Nc1nccnc1OCc1ccccc1`, which Ratio [1] is on record?
A: 44%

Q: Which Activity [2] does the source give for `NC(=O)CN1CCCC1=O` [PIRACETAM] here?
A: 88%

Q: What about the Activity [3] of the same compound?
A: 127%

Q: Which Ratio [1] does the source give for `O=C(Nc1cccc(Cl)c1)Nc1nccnc1OCc1cccc(Cl)c1` here?
A: 29%

Q: And the Activity [2]?
A: 85.4%

Q: What about the Activity [3] of the same compound?
A: -3.5%

Q: What does the source list for `O=C(NCCN1CCNCC1)Nc1nccnc1OCc1ccccc1Cl`?
A: Ratio [1]: 37%; Activity [2]: 70%

Q: Which results are given for `O=C(NCc1ccccc1)Nc1nccnc1OCc1ccccc1Cl`?
A: Ratio [1]: 33%; Activity [2]: 96.9%; Activity [3]: 71.3%; viability at 24 h, 5 µM [4]: 84.8%

Q: What does the source list for `O=C(Nc1nccnc1OCc1ccccc1)NC1CCCCCC1`?
A: Ratio [1]: 33%; Activity [2]: 103.4%; Activity [3]: 45.7%; viability at 24 h, 5 µM [4]: 59%

Q: Which results are given for `CC(C)(C)CC(C)(C)NC(=O)Nc1nccnc1OCc1cccc(F)c1`?
A: Ratio [1]: 29%; Activity [2]: 98.9%; Activity [3]: 32.9%

Q: For `CCNC(=O)Nc1nccnc1OCc1cccc(Cl)c1`, which Ratio [1] is on record?
A: 60%

Q: For `CC(C)(C)CC(C)(C)NC(=O)Nc1nccnc1OCc1ccc(F)cc1`, which Ratio [1] is on record?
A: 17%

Q: With `O=C(Nc1cccc(F)c1)Nc1nccnc1OCc1cccc(Cl)c1` as the compound, how does the Ratio [1] read?
A: 50%

Q: For `O=C(NCCCl)Nc1nccnc1OCc1ccccc1Cl`, which Ratio [1] is on record?
A: 72%

Q: With `CC(C)(C)CC(C)(C)NC(=O)Nc1nccnc1OCc1ccccc1` as the compound, how does the Ratio [1] read?
A: 25%

Q: And the Activity [2]?
A: 86%

Q: And the Activity [3]?
A: -59%

Q: Which Ratio [1] does the source give for `O=C(Nc1ccccc1)Nc1nccnc1OCc1cccc(F)c1` here?
A: 30%

Q: With `O=C(Nc1ccc(Cl)c(Cl)c1)Nc1nccnc1OCc1ccccc1` as the compound, how does the Ratio [1] read?
A: 29%

Q: What about the Activity [2] of the same compound?
A: 148.6%

Q: And the Activity [3]?
A: 71.2%

Q: And the viability at 24 h, 5 µM [4]?
A: 139%

Q: And the IC50 [5]?
A: 11.3 µM

Q: With `CN1CCN(CCNC(=O)Nc2nccnc2OCc2cccc(Cl)c2)CC1` as the compound, how does the Ratio [1] read?
A: 34%

Q: What about the Activity [2] of the same compound?
A: 96.1%

Q: And the Activity [3]?
A: 17.7%

Q: Which Ratio [1] does the source give for `O=C(Nc1ccccc1)Nc1nccnc1OCc1ccccc1Cl` here?
A: 39%

Q: What about the Activity [2] of the same compound?
A: 66.9%

Q: For `CC(C)(C)NC(=O)Nc1nccnc1OCc1cccc(F)c1`, which Ratio [1] is on record?
A: 55%

Q: For `O=C(NCCCl)Nc1nccnc1OCc1cccc(Cl)c1`, which Ratio [1] is on record?
A: 73%

Q: Which Ratio [1] does the source give for `O=C(Nc1cccc(Cl)c1)Nc1nccnc1OCc1ccccc1Cl` here?
A: 55%

Q: With `O=C(NCCCl)Nc1nccnc1OCc1ccccc1` as the compound, how does the Ratio [1] read?
A: 53%

Q: With `O=C(Nc1nccnc1OCc1ccc(Cl)cc1)Nc1cccc2ccccc12` as the compound, how does the Ratio [1] read?
A: 60%

Q: Which Ratio [1] does the source give for `CC(C)(C)CC(C)(C)NC(=O)Nc1nccnc1OCc1ccc(Cl)cc1` here?
A: 35%

Q: What about the Activity [2] of the same compound?
A: 85.7%

Q: What about the Activity [3] of the same compound?
A: -1.7%
